Assay results from ChEMBL document CHEMBL2021927, “Synthesis and evaluation of the cytotoxicities of tetraindoles: observation that the 5-hydroxy tetraindole (SK228) induces G₂ arrest and apoptosis in human breast cancer cells” (J Med Chem, 2012).
The source made the active and inactive calls. No cut-off for these calls is given here.

Legend:
MDA-MB-231 [1] = test: Antiproliferative activity against human MDA-MB-231 cells assessed as decrease in cell count at 0.1 to 0.8 uM by trypan blue dye exclusion assay; assay type: functional, cell-based; conditions: TDE = time-dependent effect
Summary of the method: (§1)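 MDA-MB-231 cells seeded at 2 × 10^5 per well in 6-well plates, treated 24 h later in triplicate with compound (0.1–0.8 μM) or DMSO vehicle in 10% FBS DMEM/F12. Cells harvested by trypsinization at 24, 48 and 72 h, stained with 0.4% trypan blue and counted on a hemocytometer; three independent experiments.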

MDA-MB-231 [2] = test: Antiproliferative activity against human MDA-MB-231 cells assessed as decrease in cell count after 72 hrs by trypan blue dye exclusion assay; assay type: functional, cell-based; summary of the method: as §1
MDA-MB-468 = test: Growth inhibition of human MDA-MB-468 cells after 48 hrs by MTT assay; assay type: functional, cell-based; conditions: MDA-MB-468, 48 h
SW-620 = test: Growth inhibition of human SW620 cells after 48 hrs by MTT assay; assay type: functional, cell-based; conditions: SW-620, 48 h
SW48 [3] = test: Growth inhibition of human SW48 cells after 48 hrs by MTT assay; assay type: functional, cell-based; conditions: SW48, 48 h
[4] = Growth inhibition of human U87MG cells after 48 hrs by MTT assay; assay type: functional, cell-based, U-87MG ATCC; conditions: U-87 MG
A549 [5] = test: Growth inhibition of human A549 cells after 48 hrs by MTT assay; assay type: functional, cell-based; conditions: A549, 48 h
MDA-MB-361 = test: Selectivity ratio of IC50 for human MT10 cells to IC50 for human MDA-MB-361 cells
Summary of the method: (§2)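 Ratio of the IC50 in normal M10 cells to the IC50 in each cancer line. […] The paper reports the fold difference as the normal-cell to tumour-cell IC50 ratio.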

SW480 [6] = test: Selectivity ratio of IC50 for human MT10 cells to IC50 for human SW480 cells; summary of the method: as §2
[7] = Selectivity ratio of IC50 for human MT10 cells to IC50 for human SW620 cells; assay type: ADME, cell-based, SW-620; conditions: MT10 cells and SW620 cells; summary of the method: as §2
SW48 [8] = test: Selectivity ratio of IC50 for human MT10 cells to IC50 for human SW48 cells; summary of the method: as §2
A549 [9] = test: Selectivity ratio of IC50 for human MT10 cells to IC50 for human A549 cells; summary of the method: as §2
MDA-MB-231 [10] = test: Selectivity ratio of IC50 for human MT10 cells to IC50 for human MDA-MB-231 cells; summary of the method: as §2
SW480 [11] = test: Selectivity ratio of IC50 for human Detroit 551 cells to IC50 for human SW480 cells
Detroit 551 = test: Selectivity ratio of IC50 for human Detroit 551 cells to IC50 for human SW620 cells
SW48 [12] = test: Selectivity ratio of IC50 for human Detroit 551 cells to IC50 for human SW48 cells
MDA-MB-231 [13] = test: Cell cycle arrest in human MDA-MB-231 cells at accumulation at G1 phase at 0.8 uM after 24 hrs by propidium iodide staining-based flow cytometric analysis (reference value: 48%); assay type: functional
MDA-MB-231 [14] = test: Cell cycle arrest in human MDA-MB-231 cells at accumulation at S phase at 0.8 uM after 24 hrs by propidium iodide staining-based flow cytometric analysis (reference value: 20%); assay type: functional
MDA-MB-231 [15] = test: Cell cycle arrest in human MDA-MB-231 cells at accumulation at G2/M phase at 0.8 uM after 24 hrs by propidium iodide staining-based flow cytometric analysis (reference value: 30%); assay type: functional
MDA-MB-231 [16] = test: Cell cycle arrest in human MDA-MB-231 cells at accumulation at subG1 phase at 0.8 uM after 24 hrs by propidium iodide staining-based flow cytometric analysis (reference value: 2%); assay type: functional
MDA-MB-231 [17] = test: Cell cycle arrest in human MDA-MB-231 cells at accumulation at G1 phase at 0.8 uM after 48 hrs by propidium iodide staining-based flow cytometric analysis (reference value: 45%); assay type: functional
MDA-MB-231 [18] = test: Cell cycle arrest in human MDA-MB-231 cells at accumulation at S phase at 0.8 uM after 48 hrs by propidium iodide staining-based flow cytometric analysis (reference value: 20%); assay type: functional
MDA-MB-231 [19] = test: Cell cycle arrest in human MDA-MB-231 cells at accumulation at G2/M phase at 0.8 uM after 48 hrs by propidium iodide staining-based flow cytometric analysis (reference value: 32%); assay type: functional
MDA-MB-231 [20] = test: Increase in cyclin B1 expression in human MDA-MB-231 cells after 24 hrs by Western blot analysis; assay type: functional, cell-based
Summary of the method: (§3)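 MDA-MB-231 cells treated with 0.2, 0.4 or 0.8 μM for 24 and 48 h. Attached and floating cells were lysed in RIPA-type buffer with protease inhibitors, and protein was quantified by BCA. Equal protein was run on 10%/15% SDS-PAGE and transferred to nitrocellulose. Blots were probed 1 h at room temperature for phospho-cdc2, cyclin B1, caspase-3, bak/bcl-2 or actin loading control, with HRP secondary and ECL detection.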

MDA-MB-231 [21] = test: Increase in cyclin B1 expression in human MDA-MB-231 cells after 48 hrs by Western blot analysis; assay type: functional, cell-based; summary of the method: as §3
MDA-MB-231 [22] = test: Increase in cdc2 phosphorylation at Tyr15 expression in human MDA-MB-231 cells after 24 hrs by Western blot analysis; assay type: functional, cell-based; summary of the method: as §3
MDA-MB-231 [23] = test: Increase in cdc2 phosphorylation at Tyr15 expression in human MDA-MB-231 cells after 48 hrs by Western blot analysis; assay type: functional, cell-based; summary of the method: as §3
MDA-MB-231 [24] = test: Decrease in cyclin B1 expression in human MDA-MB-231 cells at 0.8 uM after 48 hrs by Western blot analysis; assay type: functional, cell-based; summary of the method: as §3
MDA-MB-231 [25] = test: Induction of apoptosis in human MDA-MB-231 cells assessed as increase in early apoptotic cells at 0.4 uM by annexinV propidium iodide staining-based flow cytometric analysis; assay type: functional, cell-based; conditions: TDE = time-dependent effect
Summary of the method: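 MDA-MB-231 cells treated with 0.4 μM, washed twice in PBS and stained with annexin V-FITC/propidium iodide. Populations scored as viable (both negative), early apoptotic (annexin V positive, PI negative) or late apoptotic/dead (both positive).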

MDA-MB-231 [26] = test: Induction of apoptosis in human MDA-MB-231 cells assessed as DNA ladder formation at 0.4 to 1.6 uM after 48 hrs by agarose gel electrophoretic analysis; assay type: functional, cell-based
Summary of the method: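 MDA-MB-231 cells seeded at 1 × 10^6 per dish, treated 24 h later with 0, 0.4, 0.8, 1.2 or 1.6 μM or DMSO for 48 h at 37 °C, 5% CO2. Cells lysed in TE buffer with 0.25% NP40 (pH 7.5). Lysate digested with RNase A then proteinase K, each 1 h at 37 °C. DNA resolved on 1.8% agarose gel.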

MDA-MB-231 [27] = test: Induction of apoptosis in human MDA-MB-231 cells assessed as bcl-2 protein level after 24 to 48 hrs by Western blot analysis; assay type: functional, cell-based; summary of the method: as §3
MDA-MB-231 [28] = test: Induction of apoptosis in human MDA-MB-231 cells assessed as bak protein level after 24 hrs by Western blot analysis; assay type: functional, cell-based; summary of the method: as §3
MDA-MB-231 [29] = test: Induction of apoptosis in human MDA-MB-231 cells assessed as bak protein level after 48 hrs by Western blot analysis; assay type: functional, cell-based; summary of the method: as §3
MDA-MB-231 [30] = test: Induction of apoptosis in human MDA-MB-231 cells assessed as caspase 3 cleavage after 24 to 48 hrs by Western blot analysis; assay type: functional, cell-based; summary of the method: as §3
MDA-MB-231 [31] = test: Induction of apoptosis in human MDA-MB-231 cells assessed as PARP cleavage after 24 to 48 hrs by Western blot analysis; assay type: functional, cell-based
MCF7 = test: Growth inhibition of human MCF7 cells after 48 hrs by MTT assay; assay type: functional, cell-based; conditions: MCF7, 48 h

For `Oc1ccc2[nH]cc(C(c3ccc(C(c4c[nH]c5ccc(O)cc45)c4c[nH]c5ccc(O)cc45)cc3)c3c[nH]c4ccc(O)cc34)c2c1`, the Activity (MDA-MB-231 [1]) was “tde”, the Activity (MDA-MB-231 [2]) was “Dose-dependent effect” and the IC50 (MDA-MB-468) was 0.83 µM. It also gave an IC50 (SW-620) of 0.98 µM, an IC50 (SW48 [3]) of 0.88 µM and an IC50 [4] of 2.73 µM. The IC50 (A549 [5]) was 2.89 µM, the Ratio IC50 (MDA-MB-361) was 2.8 and the Ratio IC50 (SW480 [6]) was 15.7. The selectivity ratio [7] was 5.9, the Ratio IC50 (SW48 [8]) was 6.6 and the “Ratio IC50” value (A549 [9]) was 2. It also gave a Ratio IC50 (MDA-MB-231 [10]) of 12.9, a Ratio IC50 (SW480 [11]) of over 54 and a Ratio IC50 (Detroit 551) of over 20. The Ratio IC50 (SW48 [12]) was over 22.7, the Activity (MDA-MB-231 [13]) was 31% and the Activity (MDA-MB-231 [14]) was 23%. For the same compound, the Activity (MDA-MB-231 [15]) was 40%, the Activity (MDA-MB-231 [16]) was 6% and the Activity (MDA-MB-231 [17]) was 25%. For the same compound, the Activity (MDA-MB-231 [18]) was 20%, the Activity (MDA-MB-231 [19]) was 34% and the Activity (MDA-MB-231 [20]) was “Dose-dependent effect”. For the same compound, the Activity (MDA-MB-231 [21]) was “Dose-dependent effect”, the Activity (MDA-MB-231 [22]) was “Dose-dependent effect” and the Activity (MDA-MB-231 [23]) was “Dose-dependent effect”. The Activity (MDA-MB-231 [24]) was “Active”, the Activity (MDA-MB-231 [25]) was “tde” and the Activity (MDA-MB-231 [26]) was “Active”. For the same compound, the Activity (MDA-MB-231 [27]) was “Dose-dependent effect”, the Activity (MDA-MB-231 [28]) was “Active” and the Activity (MDA-MB-231 [29]) was “Active”. For the same compound, the Activity (MDA-MB-231 [30]) was “Dose-dependent effect”, the Activity (MDA-MB-231 [31]) was “Dose-dependent effect” and the IC50 (MCF7) was 0.88 µM.
